Test results reported in ChEMBL document CHEMBL1158007, “Steroidal glycosides from the bulbs of Allium jesdianum” (J Nat Prod, 1999).
Values after ≈ are worked out from the molar mass of the structure shown.

Assays:
[1] = test system: HCC 2998; assay: Growth inhibition of human HCC2998 cells after 72 hrs by MTT assay; assay type: functional; settings: HCC 2998, 72 h
[2] = test system: NCI-H23; assay: Growth inhibition of human NCI-H23 cells after 72 hrs by MTT assay; assay type: functional; settings: NCI-H23, 72 h
[3] = test system: ACHN; assay: Growth inhibition of human ACHN cells after 72 hrs by MTT assay; assay type: functional
[4] = Growth inhibition of human Hs 578T cells after 72 hrs by MTT assay; assay type: functional
[5] = test system: RPMI-8226; assay: Growth inhibition of human RPMI 8226 cells after 72 hrs by MTT assay; assay type: functional; settings: RPMI-8226, 72 h
[6] = test system: TK-10; assay: Growth inhibition of human TK-10 cells after 72 hrs by MTT assay; assay type: functional; settings: TK-10, 72 h
[7] = test system: DU-145; assay: Growth inhibition of human DU-145 cells after 72 hrs by MTT assay; assay type: functional; settings: DU-145, 72 h
[8] = test system: K562; assay: Growth inhibition of human K-562 cells after 72 hrs by MTT assay; assay type: functional; settings: K562, 72 h, read-out: LC50 (the source's name)
[9] = test system: UO-31; assay: Growth inhibition of human UO-31 cells after 72 hrs by MTT assay; assay type: functional; settings: UO-31, 72 h
[10] = test system: UACC-257; assay: Growth inhibition of human UACC-257 cells after 72 hrs by MTT assay; assay type: functional; settings: UACC-257, 72 h
[11] = Growth inhibition of human HCT 116 cells after 72 hrs by MTT assay; assay type: functional; settings: HCT-116, 72 h
[12] = test system: PC-3; assay: Growth inhibition of human PC-3 cells after 72 hrs by MTT assay; assay type: functional; settings: PC-3, 72 h
[13] = test system: HL-60; assay: Cytotoxicity against human HL-60 cells after 72 hrs by MTT assay; assay type: functional, cell-based; settings: HL-60, 72 h
In short: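 HL-60 cells grown in RPMI 1640 with 10% FBS, L-glutamine, penicillin and streptomycin, seeded at 3 × 10^4 cells/mL, and preincubated 24 h at 37 °C in 5% CO2. Sample in EtOH-H2O (1:1) added to a final 0.01-10 µg/mL, with vehicle-only controls, for 72 h. MTT added for 4 h, then formazan dissolved in DMSO and read at 550 nm. IC50 taken from the dose-response curve.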

[14] = test system: T47D; assay: Growth inhibition of human T47D cells after 72 hrs by MTT assay; assay type: functional
[15] = test system: HT-29; assay: Growth inhibition of human HT-29 cells after 72 hrs by MTT assay; assay type: functional; settings: HT-29, 72 h
[16] = test system: COLO 205; assay: Growth inhibition of human COLO205 cells after 72 hrs by MTT assay; assay type: functional; settings: COLO 205, 72 h
[17] = test system: MDA-MB-231; assay: Growth inhibition of human MDA-MB-231cells after 72 hrs by MTT assay; assay type: functional; settings: MDA-MB-231, 72 h
[18] = test system: LOX IMVI; assay: Growth inhibition of human LOX IMVI cells after 72 hrs by MTT assay; assay type: functional
[19] = test system: IGROV-1; assay: Growth inhibition of human IGROV1 cells after 72 hrs by MTT assay; assay type: functional; settings: IGROV-1, 72 h
[20] = test system: OVCAR-4; assay: Growth inhibition of human OVCAR-4 cells after 72 hrs by MTT assay; assay type: functional; settings: OVCAR-4, 72 h
[21] = test system: SN12C; assay: Growth inhibition of human SN12C cells after 72 hrs by MTT assay; assay type: functional; settings: read-out: LC50 (the source's name)
[22] = test system: EKVX; assay: Growth inhibition of human EKVX cells after 72 hrs by MTT assay; assay type: functional
[23] = test system: SNB-75; assay: Growth inhibition of human SNB-75 cells after 72 hrs by MTT assay; assay type: functional; settings: SNB-75, 72 h
[24] = test system: CCRF-CEM; assay: Growth inhibition of human CCRF-CEM cells after 72 hrs by MTT assay; assay type: functional
[25] = test system: SF-295; assay: Growth inhibition of human SF-295 cells after 72 hrs by MTT assay; assay type: functional; settings: SF-295, 72 h
[26] = test system: A498; assay: Growth inhibition of human A498 cells after 72 hrs by MTT assay; assay type: functional; settings: A498, 72 h
[27] = test system: MDA-N; assay: Growth inhibition of human MDA-N cells after 72 hrs by MTT assay; assay type: functional
[28] = test system: SR; assay: Growth inhibition of human SR cells after 72 hrs by MTT assay; assay type: functional
[29] = test system: NCI-H322M; assay: Growth inhibition of human NCI-H322M cells after 72 hrs by MTT assay; assay type: functional
[30] = test system: M14; assay: Growth inhibition of human M14 cells after 72 hrs by MTT assay; assay type: functional; settings: M14, 72 h
[31] = test system: MCF7; assay: Growth inhibition of human MCF7 cells after 72 hrs by MTT assay; assay type: functional; settings: MCF7, 72 h
[32] = test system: HOP-62; assay: Growth inhibition of human HOP-62 cells after 72 hrs by MTT assay; assay type: functional; settings: HOP-62, 72 h
[33] = test system: MOLT-4; assay: Growth inhibition of human MOLT-4 cells after 72 hrs by MTT assay; assay type: functional; settings: MOLT-4, 72 h
[34] = read-out: LC50 (the source's name)

For `C[C@@H]1CC[C@@]2(OC1)O[C@H]1C[C@H]3[C@@H]4CC[C@H]5C[C@@H](O[C@@H]6O[C@H](CO)[C@H](O[C@@H]7O[C@H](CO)[C@@H](O)[C@H](O[C@@H]8OC[C@@H](O)[C@H](O)[C@H]8O)[C@H]7O[C@@H]7O[C@H](CO)[C@@H](O)[C@H](O)[C@H]7O)[C@H](O)[C@H]6O)[C@H](O)C[C@]5(C)[C@H]4CC[C@]3(C)[C@H]1[C@@H]2C`, the GI50 [1] was 12 µM, the TGI [1] was 25 µM and the CC50 [1, 34] was 50 µM. The GI50 [2] was 2000 nM, the TGI [2] was 8.7 µM and the CC50 [2, 34] was 36 µM. The GI50 [3] was 2800 nM, the TGI [3] was 12 µM and the CC50 [3, 34] was 38 µM. For the same compound, the GI50 [4] was 17 µM, the TGI [4] was 32 µM and the CC50 [4, 34] was 63 µM. For the same compound, the GI50 [5] was 790 nM, the TGI [5] was 23 µM and the CC50 [5, 34] was 81 µM. The GI50 [6] was 4.4 µM, the TGI [6] was less than 100 µM and the CC50 [6, 34] was less than 100 µM. For the same compound, the GI50 [7] was 2400 nM, the TGI [7] was 14 µM and the CC50 [7, 34] was 54 µM. The CC50 [8] was less than 100 µM, the GI50 [9] was 2400 nM and the TGI [9] was 12 µM. It also gave a CC50 [9, 34] of 50 µM, a GI50 [10] of 17 µM and a TGI [10] of 36 µM. It also gave a CC50 [10, 34] of 71 µM, a GI50 [11] of 3.9 µM and a TGI [11] of 18 µM. It also gave a CC50 [11, 34] of 81 µM, a GI50 [12] of 3.1 µM and a TGI [12] of 15 µM. The CC50 [12, 34] was 41 µM, the IC50 [13] was 1.5 µg/mL (≈ 1.43 µM) and the GI50 [14] was 5.4 µM. The TGI [14] was 28 µM, the CC50 [14, 34] was less than 100 µM and the GI50 [15] was 1100 nM. For the same compound, the TGI [15] was 3.1 µM, the GI50 [16] was 1400 nM and the TGI [16] was 32 µM. It also gave a CC50 [16, 34] of less than 100 µM, a GI50 [17] of 1800 nM and a TGI [17] of 13 µM. It also gave a CC50 [17, 34] of 87 µM, a GI50 [18] of 1400 nM and a TGI [18] of 7.9 µM. The GI50 [19] was 3.7 µM, the TGI [19] was 17 µM and the CC50 [19, 34] was 48 µM. For the same compound, the GI50 [20] was 2000 nM, the TGI [20] was 4.6 µM and the CC50 [20, 34] was 13 µM. The CC50 [21] was less than 100 µM, the GI50 [22] was 11 µM and the TGI [22] was 27 µM. For the same compound, the CC50 [22, 34] was 63 µM, the GI50 [23] was 14 µM and the TGI [23] was 28 µM. The CC50 [23, 34] was 59 µM, the GI50 [24] was 250 nM and the TGI [24] was 550 nM. For the same compound, the CC50 [24, 34] was 2000 nM, the GI50 [25] was 12 µM and the TGI [25] was 49 µM. The CC50 [25, 34] was less than 100 µM, the GI50 [26] was 4.9 µM and the TGI [26] was 35 µM. For the same compound, the CC50 [26, 34] was less than 100 µM, the GI50 [27] was 11 µM and the TGI [27] was 28 µM. For the same compound, the CC50 [27, 34] was 74 µM, the GI50 [28] was 63 µM and the TGI [28] was less than 100 µM. It also gave a CC50 [28, 34] of less than 100 µM, a GI50 [29] of 12 µM and a TGI [29] of 26 µM. The CC50 [29, 34] was 55 µM, the GI50 [30] was 16 µM and the TGI [30] was 35 µM. It also gave a CC50 [30, 34] of 74 µM, a GI50 [31] of 300 nM and a TGI [31] of 620 nM. The CC50 [31, 34] was 1900 nM, the GI50 [32] was 1200 nM and the TGI [32] was 2800 nM. It also gave a CC50 [32, 34] of 6.2 µM, a GI50 [33] of 41 µM and a TGI [33] of 97 µM. For the same compound, the CC50 [33, 34] was less than 100 µM.
